Measured values from ChEMBL document CHEMBL3612020.
pIC50: −log10 of the molar value.

Tests used:
[1] = Metabolic stability in mouse liver microsomes assessed as compound remaining at 5 uM after 60 mins by LC/MS/MS analysis in presence of UDPGA; type: ADME; conditions: 1 h
Outline: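 Glucuronidation in mouse liver microsomes (0.5 mg/mL): 50 mM Tris-HCl pH 7.5, 8 mM MgCl2, 25 µg/mL alamethicin, pre-incubated at 37 °C. Started with 2 mM UDPGA (final), in duplicate, for 60 min. Quenched with cold acetonitrile plus internal standard; LC/MS/MS read-out, with cofactor-free controls.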

D-amino-acid oxidase = D-amino-acid oxidase (Homo sapiens, UniProt P14920); experiment: Inhibition of recombinant human DAAO expressed in HEK cells using D-serine as substrate assessed as formation of alpha-keto acid, ammonia, […] after 20 mins by horseradish peroxidase/o-phenylenediamine-based assay; design: species or system HEK293
D-amino-acid oxidase, sequence (P14920 whole entry): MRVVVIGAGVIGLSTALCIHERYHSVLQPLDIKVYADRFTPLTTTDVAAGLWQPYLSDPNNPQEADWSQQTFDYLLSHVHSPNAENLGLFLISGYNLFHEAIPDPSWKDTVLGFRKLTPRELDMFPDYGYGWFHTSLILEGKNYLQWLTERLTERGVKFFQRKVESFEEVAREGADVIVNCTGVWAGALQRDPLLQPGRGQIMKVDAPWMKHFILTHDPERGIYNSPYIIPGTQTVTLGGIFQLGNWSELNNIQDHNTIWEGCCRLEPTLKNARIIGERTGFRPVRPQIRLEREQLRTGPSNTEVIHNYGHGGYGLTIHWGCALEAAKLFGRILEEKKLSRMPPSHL
Outline: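 Human DAAO from HEK cells: lysate in 50 mM Tris pH 8.5 with 100 µM FAD, sonicated, then ion-exchange purified with a 0–0.5 M NaCl gradient. […] Enzyme set to give 2.0 mOD/min uninhibited. Rate read as absorbance change at 411 nm. Mean ± SD of ≥4 experiments in most cases.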

[2] = Metabolic stability in mouse liver microsomes assessed as compound remaining at 5 uM after 60 mins by LC/MS/MS analysis in presence of NADPH; type: ADME; conditions: 1 h
Outline: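 Mouse liver microsomes (0.5 mg/mL) with 5 µM test compound in 100 mM potassium phosphate pH 7.4 plus NADPH regenerating system (1.3 mM NADPH). Reaction started with microsomes, run in duplicate for 60 min, quenched with cold acetonitrile containing internal standard. Parent quantified by LC/MS/MS; cofactor-free controls included.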

With `O=c1cc(CSc2ccc(Cl)c(Cl)c2)occ1O` the Stability [1] was 5%.

For `O=c1[nH]c(=O)n(CCc2ccc(-c3ccccc3)cc2)nc1O`, the pIC50 (D-amino-acid oxidase) was 7.30.

Work on `O=c1[nH]c(=O)n(Cc2ccccc2)nc1O` yielded a pIC50 (D-amino-acid oxidase) of 5.29.

`O=c1[nH]c(=O)n(CCc2ccccc2O)nc1O` showed a pIC50 (D-amino-acid oxidase) of 7.05.

With `O=c1[nH]c(=O)n(CC(O)c2ccccc2)nc1O` (centres undefined) the pIC50 (D-amino-acid oxidase) was 6.33.

In the case of `O=c1[nH]c(=O)n(CCn2ccc3cccnc32)nc1O`, the pIC50 (D-amino-acid oxidase) was 6.51.

`Cc1ccc(CCn2nc(O)c(=O)[nH]c2=O)cc1` showed a pIC50 (D-amino-acid oxidase) of 7.05.

`O=c1[nH]c(=O)n(CCc2ccc(Oc3ccccc3)cc2)nc1O` showed a pIC50 (D-amino-acid oxidase) of 7.10.

For `Cc1ccccc1CCn1nc(O)c(=O)[nH]c1=O`, the pIC50 (D-amino-acid oxidase) was 7.10.

In the case of `O=c1[nH]c(=O)n(CCCc2ccccc2)nc1O`, the pIC50 (D-amino-acid oxidase) was 5.77.

In the case of `O=c1[nH]c(=O)n(CCn2cnc3ccccc32)nc1O`, the pIC50 (D-amino-acid oxidase) was 6.36.

Compound `O=c1[nH]c(=O)n(CCn2cccn2)nc1O` has a pIC50 (D-amino-acid oxidase) of 6.48.

In the case of `O=c1[nH]c(=S)n(CCc2ccccc2)nc1O`, the Stability [2] was 87% and the Stability [1] was “>= 99%”.

For `CC(Cn1nc(O)c(=O)[nH]c1=O)c1ccccc1` (centres undefined), the pIC50 (D-amino-acid oxidase) was 5.48.

`O=c1[nH]c(=O)n(CCc2ccc(Cl)cc2)nc1O` showed a pIC50 (D-amino-acid oxidase) of 7.40.

Work on `O=C(Cn1nc(O)c(=O)[nH]c1=O)c1ccccc1` yielded a pIC50 (D-amino-acid oxidase) of 6.07.

`O=c1[nH]c(=O)n(CCc2ccc(F)cc2)nc1O` gave a pIC50 (D-amino-acid oxidase) of 7.30.

`O=c1[nH]c(=O)n(CCc2cccc(O)c2)nc1O` gave a pIC50 (D-amino-acid oxidase) of 6.80.
